What all share (type): functional
Assay [1] concerns Staphylococcus aureus. Nature of the assay: Antibacterial activity against Staphylococcus aureus 101 ATCC 29213 assessed as bacterial growth inhibition by susceptibility testing assay. The note with it: Staphylococcus aureus, 101 ATCC 29213; read-out: MIC. Put shortly:
(§1)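 Broth microdilution MIC per CLSI in cation-adjusted Mueller Hinton broth, made fresh and held at 4 °C before testing. Medium supplemented with lysed horse blood where appropriate. Compound stocks prepared and serially diluted in sterile deionized water. Runs were accepted against QC ranges for comparator antibiotics and ATCC QC strains.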

Assay [2] deals with Staphylococcus aureus. Nature of the assay: Antibacterial activity against methicillin-resistant, tet(M) tetracycline-resistant Staphylococcus aureus 161 assessed as bacterial growth inhibition by susceptibility testing assay. The note with it: Staphylococcus aureus, 161; read-out: MIC. The gist of the method: (§2)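 Broth microdilution MIC per CLSI in 96-well plates; compound stocks prepared and serially diluted in sterile deionized water; cation-adjusted Mueller Hinton broth prepared fresh and held at 4 °C before testing, supplemented with lysed horse blood as appropriate; runs accepted when comparator antibiotics fell within QC ranges for appropriate ATCC quality control strains.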

For assay [3], the system named is Staphylococcus aureus. Nature of the assay: Antibacterial activity against tet(K) tetracycline-resistant Staphylococcus aureus 158 assessed as bacterial growth inhibition by susceptibility testing assay. The note with it: Staphylococcus aureus, 158; read-out: MIC.
In a further assay the test system is Enterococcus faecalis. Nature of the assay: Antibacterial activity against tet(M) tetracycline-resistant Enterococcus faecalis 327 assessed as bacterial growth inhibition by susceptibility testing assay. The note with it: Enterococcus faecalis, 327; read-out: MIC. The gist of the method: as §2
Another assay concerns Enterococcus faecium. Nature of the assay: Antibacterial activity against tet(M) tetracycline-resistant Enterococcus faecium 404 assessed as bacterial growth inhibition by susceptibility testing assay. The note with it: Enterococcus faecium, 404; read-out: MIC.
Another assay has as its system Streptococcus pneumoniae. Nature of the assay: Antibacterial activity against tet(M) tetracycline-resistant Streptococcus pneumoniae 160 assessed as bacterial growth inhibition by susceptibility testing assay. The note with it: Streptococcus pneumoniae, 160; read-out: MIC.
In assay [4] the test system is Escherichia coli. Nature of the assay: Antibacterial activity against Escherichia coli 107 ATCC 25922 assessed as bacterial growth inhibition by susceptibility testing assay. The following applies: Escherichia coli, 107 ATCC 25922; read-out: MIC. Put shortly:
as §1

In assay [5] the test system is Escherichia coli. Nature of the assay: Antibacterial activity against tet(A) tetracycline-resistant Escherichia coli 155 assessed as bacterial growth inhibition by susceptibility testing assay. The note with it: Escherichia coli, 155; read-out: MIC. The gist of the method:
as §2

For a further assay, the system named is Klebsiella pneumoniae. Nature of the assay: Antibacterial activity against Klebsiella pneumoniae 457 harboring CTX-M-15 gene assessed as bacterial growth inhibition by susceptibility testing assay. The following applies: Klebsiella pneumoniae, 457; read-out: MIC. The gist of the method:
as §2

A further assay deals with Proteus mirabilis. Nature of the assay: Antibacterial activity against Proteus mirabilis 385 assessed as bacterial growth inhibition by susceptibility testing assay. The following applies: Proteus mirabilis, 385; read-out: MIC. The gist of the method: as §1
In assay [6] the test system is Pseudomonas aeruginosa. Nature of the assay: Antibacterial activity against Pseudomonas aeruginosa 555 BAA-47 assessed as bacterial growth inhibition by susceptibility testing assay. The following applies: Pseudomonas aeruginosa, 555 BAA-47; read-out: MIC. Put shortly: as §1
For a further assay, the system named is Enterobacter cloacae. Nature of the assay: Antibacterial activity against tet(A) tetracycline-resistant Enterobacter cloacae 603 assessed as bacterial growth inhibition by susceptibility testing assay. The note with it: Enterobacter cloacae, 603; read-out: MIC. Put shortly: as §2
For the next assay, the system named is Acinetobacter baumannii. Nature of the assay: Antibacterial activity against tet(B) tetracycline-resistant Acinetobacter baumannii 250 assessed as bacterial growth inhibition by susceptibility testing assay. The note with it: Acinetobacter baumannii, 250; read-out: MIC. The gist of the method: as §2
Assay [7] concerns Stenotrophomonas maltophilia. Nature of the assay: Antibacterial activity against Stenotrophomonas maltophilia 256 assessed as bacterial growth inhibition by susceptibility testing assay. The note with it: Stenotrophomonas maltophilia, 256; read-out: MIC. The gist of the method: (§3)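 Medium supplemented with lysed horse blood where appropriate. Compound stocks prepared and serially diluted in sterile deionized water. Runs were accepted against QC ranges for comparator antibiotics and ATCC QC strains.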

A further assay has as its system Burkholderia cenocepacia. Nature of the assay: Antibacterial activity against Burkholderia cenocepacia 240 assessed as bacterial growth inhibition by susceptibility testing assay. The following applies: Burkholderia cenocepacia, 240; read-out: MIC. Put shortly: as §3
For assay [8], the system named is Pseudomonas aeruginosa. Nature of the assay: Antibacterial activity against Pseudomonas aeruginosa 1145 assessed as bacterial growth inhibition by susceptibility testing assay. The gist of the method: as §2
The test system of assay [9] is Pseudomonas aeruginosa. Nature of the assay: Antibacterial activity against Pseudomonas aeruginosa 1145 infected in immunocompetent BALB/c mouse lung infection model assessed as log reduction in colony forming units at 40 mg/kg, iv bid administered at 2 hrs and 12 hrs post-infection measured 24 hrs post-drug treatment. The gist of the method:
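Female BALB/c mice (18−20 g) received intranasal inoculum under light anesthesia. IV treatment at 2 and 12 h postinfection, six mice per group per dose. An untreated group was harvested at 2 h. Lungs were taken 24 h after treatment start, weighed, homogenized, diluted and plated on MacConkey medium overnight at 37 °C, 5% CO2. Read-out: CFU per gram lung.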

Values after ≈ are worked out from the molar mass of the structure shown.

Broadly, the MIC is the lowest concentration that inhibits growth of the organism. For the molecule `CN(C)[C@@H]1C(O)=C(C(N)=O)C(=O)[C@@]2(O)C(O)=C3C(=O)c4c(O)c5c(c(OC(F)(F)F)c4C[C@H]3C[C@@H]12)[C@@H]1[C@H](CN5)CC2CCCN21` (some centres not stated), the MIC in the assay with Staphylococcus aureus [1] was 0.25 µg/mL (≈ 0.394 µM); with Staphylococcus aureus [2] it was 1 µg/mL (≈ 1.58 µM); in the assay with Staphylococcus aureus [3], 0.0625 µg/mL (≈ 0.0985 µM); with Enterococcus faecalis it was 0.125 µg/mL (≈ 0.197 µM); with Enterococcus faecium it was 0.0625 µg/mL (≈ 0.0985 µM); in the assay on Streptococcus pneumoniae it was no more than 0.0156 µg/mL. In addition, the MIC in the assay with Escherichia coli [4] worked out at 0.0625 µg/mL (≈ 0.0985 µM); in the assay on Escherichia coli [5] it was 0.25 µg/mL (≈ 0.394 µM); in the assay on Klebsiella pneumoniae, 2 µg/mL (≈ 3.15 µM); with Proteus mirabilis, 4 µg/mL (≈ 6.3 µM); with Pseudomonas aeruginosa [6] it was 8 µg/mL (≈ 12.6 µM); with Enterobacter cloacae, 4 µg/mL (≈ 6.3 µM). Also, the MIC amounted to 16 µg/mL (≈ 25.2 µM) in the assay on Acinetobacter baumannii, 4 µg/mL (≈ 6.3 µM) in assay [7] and 32 µg/mL (≈ 50.4 µM) with Burkholderia cenocepacia.

For the molecule `CN(C)[C@@H]1C(O)=C(C(N)=O)C(=O)[C@@]2(O)C(O)=C3C(=O)c4c(O)c5c(c(OC(F)(F)F)c4C[C@H]3C[C@@H]12)[C@@H]1[C@H](CN5)CC2COCCN21` (some centres not stated), the MIC in the assay on Staphylococcus aureus [1] was 2 µg/mL (≈ 3.07 µM); with Staphylococcus aureus [2], 4 µg/mL (≈ 6.15 µM); with Staphylococcus aureus [3], 0.5 µg/mL (≈ 0.769 µM); in the assay with Enterococcus faecalis, 0.5 µg/mL (≈ 0.769 µM); in the assay with Enterococcus faecium it was 0.25 µg/mL (≈ 0.384 µM); in the assay with Streptococcus pneumoniae, 0.0625 µg/mL (≈ 0.0961 µM). The MIC is 4 µg/mL (≈ 6.15 µM) in the assay with Escherichia coli [4]; 16 µg/mL (≈ 24.6 µM) in the assay on Escherichia coli [5]; greater than 32 µg/mL in the assay on Klebsiella pneumoniae; greater than 32 µg/mL in the assay with Proteus mirabilis; greater than 32 µg/mL with Pseudomonas aeruginosa [6]; greater than 32 µg/mL in the assay on Enterobacter cloacae. Besides, the values for the MIC (with Acinetobacter baumannii; in [7]; in the assay with Burkholderia cenocepacia) were 16 µg/mL (≈ 24.6 µM), 16 µg/mL (≈ 24.6 µM) and greater than 32 µg/mL, respectively.

In the case of `C[C@@H](O)[C@H]1C(=O)N2C(C(=O)O)=C(S[C@@H]3CN[C@H](C(=O)N(C)C)C3)[C@H](C)[C@H]12` [MEROPENEM], the MIC with Pseudomonas aeruginosa [8] was 4 µg/mL (≈ 10.4 µM). Besides, in the assay on Pseudomonas aeruginosa [9], the log10CFU/g is listed as 2.

As to `CCCN1CC[C@@]2(C)CNc3c(O)c4c(c(F)c3[C@@H]12)C[C@H]1C[C@H]2[C@H](N(C)C)C(O)=C(C(N)=O)C(=O)[C@@]2(O)C(O)=C1C4=O`, the MIC with Staphylococcus aureus [1] worked out at 0.5 µg/mL (≈ 0.855 µM); in the assay with Staphylococcus aureus [2] it was 8 µg/mL (≈ 13.7 µM); with Staphylococcus aureus [3] it was 0.125 µg/mL (≈ 0.214 µM); with Enterococcus faecalis, 8 µg/mL (≈ 13.7 µM); in the assay with Enterococcus faecium, 4 µg/mL (≈ 6.84 µM); with Streptococcus pneumoniae, 0.5 µg/mL (≈ 0.855 µM). The MIC in the assay on Escherichia coli [4] is 1 µg/mL (≈ 1.71 µM); in the assay with Escherichia coli [5], 4 µg/mL (≈ 6.84 µM); in the assay on Klebsiella pneumoniae it was 16 µg/mL (≈ 27.4 µM); in the assay on Proteus mirabilis, 32 µg/mL (≈ 54.7 µM); in the assay with Pseudomonas aeruginosa [6], greater than 32 µg/mL; in the assay with Enterobacter cloacae, 16 µg/mL (≈ 27.4 µM). Further, the minimal inhibitory concentration (MIC) in the assay on Acinetobacter baumannii is 16 µg/mL (≈ 27.4 µM); in [7], 4 µg/mL (≈ 6.84 µM); in the assay with Burkholderia cenocepacia, greater than 32 µg/mL.

In the case of `CN(C)[C@@H]1C(O)=C(C(N)=O)C(=O)[C@@]2(O)C(O)=C3C(=O)c4c(O)c5c(c(F)c4C[C@H]3C[C@@H]12)[C@@H]1[C@@H](CCN1CCNCC(F)F)CN5`, the MIC in the assay with Staphylococcus aureus [1] is 0.5 µg/mL (≈ 0.787 µM); in the assay on Staphylococcus aureus [2], 1 µg/mL (≈ 1.57 µM); in the assay with Staphylococcus aureus [3], 0.0312 µg/mL (≈ 0.0491 µM); in the assay on Enterococcus faecalis, 0.125 µg/mL (≈ 0.197 µM); in the assay with Enterococcus faecium it was 0.0625 µg/mL (≈ 0.0983 µM); in the assay with Streptococcus pneumoniae, no more than 0.0156 µg/mL. The MIC in the assay on Escherichia coli [4] was 0.25 µg/mL (≈ 0.393 µM); with Escherichia coli [5], 4 µg/mL (≈ 6.29 µM); in the assay on Klebsiella pneumoniae it was 4 µg/mL (≈ 6.29 µM); in the assay with Proteus mirabilis, 8 µg/mL (≈ 12.6 µM); with Pseudomonas aeruginosa [6], greater than 32 µg/mL; with Enterobacter cloacae it was 8 µg/mL (≈ 12.6 µM). In addition, the values for the MIC (in the assay with Acinetobacter baumannii; in assay [7]; in the assay with Burkholderia cenocepacia) were 8 µg/mL (≈ 12.6 µM), 4 µg/mL (≈ 6.29 µM) and 32 µg/mL (≈ 50.3 µM), respectively.

These data come from ChEMBL document CHEMBL3580574, “Design, Synthesis, and Biological Evaluation of Hexacyclic Tetracyclines as Potent, Broad Spectrum Antibacterial Agents” (J Med Chem, 2015).
